In test [1] the target is T1, Kinesin-like protein KIF11 (Homo sapiens, UniProt P52732).
T1 sequence (P52732 whole entry): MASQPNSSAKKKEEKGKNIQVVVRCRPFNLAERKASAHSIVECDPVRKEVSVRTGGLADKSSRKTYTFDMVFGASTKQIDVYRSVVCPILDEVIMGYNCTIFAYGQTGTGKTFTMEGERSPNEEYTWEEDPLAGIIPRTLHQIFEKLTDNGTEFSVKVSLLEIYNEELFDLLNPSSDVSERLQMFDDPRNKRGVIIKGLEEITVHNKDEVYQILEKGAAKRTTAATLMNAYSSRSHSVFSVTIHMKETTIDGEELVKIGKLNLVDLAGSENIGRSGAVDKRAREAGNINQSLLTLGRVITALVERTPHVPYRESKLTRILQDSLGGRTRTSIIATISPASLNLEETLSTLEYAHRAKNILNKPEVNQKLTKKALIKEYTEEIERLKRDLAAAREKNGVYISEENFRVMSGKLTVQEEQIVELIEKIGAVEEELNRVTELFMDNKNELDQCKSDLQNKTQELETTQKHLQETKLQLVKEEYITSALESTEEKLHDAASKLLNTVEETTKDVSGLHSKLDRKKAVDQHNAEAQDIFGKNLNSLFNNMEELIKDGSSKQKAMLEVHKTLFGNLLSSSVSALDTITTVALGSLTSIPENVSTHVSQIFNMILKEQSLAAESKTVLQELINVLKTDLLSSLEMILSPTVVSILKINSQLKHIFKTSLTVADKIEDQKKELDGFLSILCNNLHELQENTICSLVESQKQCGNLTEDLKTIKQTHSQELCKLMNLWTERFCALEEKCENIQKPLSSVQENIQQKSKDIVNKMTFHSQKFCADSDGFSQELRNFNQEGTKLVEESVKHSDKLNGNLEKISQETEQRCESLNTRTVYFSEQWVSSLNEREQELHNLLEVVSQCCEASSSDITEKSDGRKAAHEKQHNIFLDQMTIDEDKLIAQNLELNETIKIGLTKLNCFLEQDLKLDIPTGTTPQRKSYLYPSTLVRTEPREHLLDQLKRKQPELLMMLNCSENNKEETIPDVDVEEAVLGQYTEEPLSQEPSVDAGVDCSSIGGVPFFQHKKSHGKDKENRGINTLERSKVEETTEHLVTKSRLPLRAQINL
Kind of test: In vitro inhibitory concentration towards kinesin spindle protein activity of ATP hydrolysis in the presence of microtubules measured by ATPase assay (n=3).

Test [2] has as its target T2, Caspase-3 (Homo sapiens, UniProt P42574).
T2 sequence (P42574 whole entry): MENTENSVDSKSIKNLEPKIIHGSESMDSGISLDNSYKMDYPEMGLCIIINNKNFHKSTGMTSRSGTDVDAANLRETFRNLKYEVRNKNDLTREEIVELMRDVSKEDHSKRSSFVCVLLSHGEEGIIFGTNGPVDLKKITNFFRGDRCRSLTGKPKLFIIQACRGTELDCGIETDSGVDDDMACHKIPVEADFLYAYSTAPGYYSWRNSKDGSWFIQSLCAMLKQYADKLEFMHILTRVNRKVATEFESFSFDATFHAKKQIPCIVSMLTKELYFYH
Kind of test: Inhibitory concentration towards caspase-3 induction in human A2780 ovarian carcinoma cells. Type of test: functional, cell-based. An outline of the steps: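 A2780 human ovarian carcinoma cells were treated with compound. Caspase-3 activation, used as an apoptosis marker, was then measured in cell lysates with a fluorescent kit that reads release of the AFC fluorophore from DEVD-AFC substrate. The value is a concentration giving 50% of caspase-3 induction.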

Each structure is given as a SMILES string. Bounds are passed on as bounds.

As a reminder, the IC50 is the midpoint of a concentration-inhibition curve. On to `CC(=O)N1N=C(c2c(F)cccc2F)CC1c1ccccc1` (configuration not stated), for which the IC50 in test [1] came to 10.9 µM.
Still for that read-out and setting: the value for `CC(=O)N1N=C(c2ccccc2)CC1c1ccccc1` (configuration not stated) was greater than 50 µM; that for `CNC(=O)N1N=C(c2cc(F)ccc2F)CC1c1ccccc1` (configuration not stated) was 3.1 µM.
Same read-out and setting: the value for `CC(=O)N1N=C(c2ccccc2C)CC1c1ccccc1` (configuration not stated) was 46.2 µM; that for `CC(C)C(=O)N1N=C(c2ccccc2Cl)CC1c1cccc(O)c1` (configuration not stated) was 1.1 µM.
On the same count and under the same terms, the value for `CC(=S)N1N=C(c2cc(F)ccc2F)CC1c1ccccc1` (configuration not stated) was 0.25 µM.
With `CC(=O)N1N=C(c2cc(F)ccc2F)C[C@H]1c1cccc(O)c1`, the IC50 in test [1] came to 0.026 µM; in test [2], 15 nM.
Take `CC(=O)N1N=C(c2cc(F)ccc2F)CC1c1cccs1` (configuration not stated): the IC50 in test [1] stood at 1.8 µM.
On the same count and under the same terms, the value for `CC(=O)N1N=C(c2ccccc2F)CC1c1ccccc1` (configuration not stated) was 3.6 µM.
Same read-out and setting: next, `O=C(c1ccccc1)N1N=C(c2ccccc2Cl)CC1c1cccc(O)c1` (configuration not stated): 13.5 µM; `CC(=O)N1N=C(c2ccccc2Cl)CC1c1ccccc1` (configuration not stated): 3.6 µM.
Same read-out and setting: next, `CC(=O)N1N=C(c2ccc(Cl)cc2)CC1c1ccccc1` (configuration not stated): greater than 50 µM; `CC(=O)N1N=C(c2cc(F)ccc2F)CC1c1cccc(O)c1` (configuration not stated): 0.051 µM.
Consider `CN(C)C(=O)N1N=C(c2cc(F)ccc2F)CC1c1ccccc1` (configuration not stated), for which the IC50 in test [1] came out at 0.084 µM.
With `CC(=O)N1N=C(c2ccccc2Cl)CC1c1cccc(O)c1` (configuration not stated), in test [1], the IC50 amounted to 0.45 µM.
Still for that read-out and setting: next, `CN1N=C(c2ccccc2Cl)CC1c1cccc(O)c1` (configuration not stated): greater than 50 µM; `CC(=O)N1N=C(c2cc(F)ccc2F)CC1c1ccccc1` (configuration not stated): 0.094 µM.
As for `COC(=O)N1N=C(c2ccccc2Cl)CC1c1cccc(O)c1` (configuration not stated), the IC50 in test [1] was greater than 50 µM.
The same measure, in the same setting: next, `CS(=O)(=O)N1N=C(c2cc(F)ccc2F)CC1c1ccccc1` (configuration not stated): 1.8 µM; `CCC(=O)N1N=C(c2ccccc2Cl)CC1c1cccc(O)c1` (configuration not stated): 1.2 µM; `NCCCC(=O)N1N=C(c2ccccc2Cl)CC1c1cccc(O)c1` (configuration not stated): 6 µM.
Still for that read-out and setting: the value for `CC(=O)N1N=C(c2ccc(Cl)cc2Cl)CC1c1ccccc1` (configuration not stated) was 37.6 µM; that for `CC(=O)N1N=C(c2ccccc2Br)CC1c1ccccc1` (configuration not stated) was 23.3 µM; that for `CC(C)(C)C(=O)N1N=C(c2ccccc2Cl)CC1c1cccc(O)c1` (configuration not stated) was 0.46 µM.
With `CC(=O)N1N=C(c2cccc(Cl)c2)CC1c1ccccc1` (configuration not stated), in test [1], the IC50 worked out at 9.8 µM.
As to `CC(=O)N1N=C(c2ccccc2)CC1c1cccc(O)c1` (configuration not stated), the IC50 in test [1] was 6.9 µM.
`CC(=O)N1N=C(c2cccc(F)c2F)CC1c1ccccc1` (configuration not stated): the IC50 in test [1] turned out to be 12.7 µM.
The same measure, in the same setting: next, `COc1ccccc1C1=NN(C(C)=O)C(c2ccccc2)C1` (configuration not stated): greater than 50 µM; `CC(=O)N1N=C(c2cc(F)cc(F)c2)CC1c1ccccc1` (configuration not stated): greater than 5 µM; `CC(=O)N1N=C(c2ccccc2C(F)(F)F)CC1c1ccccc1` (configuration not stated): greater than 50 µM.
As for `CCOC(=O)C1=C(C)NC(=S)N[C@H]1c1cccc(O)c1` [S-MENASTROL], the IC50 in test [1] was 10 µM.

Values taken from ChEMBL document CHEMBL1143528, “Kinesin spindle protein (KSP) inhibitors. Part 1: The discovery of 3,5-diaryl-4,5-dihydropyrazoles as potent and selective inhibitors of the mitotic kinesin KSP” (Bioorg Med Chem Lett, 2005).
